One test has as its system SV-T2. Description: Binding affinity for bradykinin receptor of SV-T2 fibroblasts. It is filed as functional, cell-based. The settings on record: Mus musculus, read-out: pA2 (converted). Summed up:
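Functional antagonism measured as pA2 against bradykinin-stimulated prostaglandin synthesis in SV-T2 fibroblasts, which express only B2 bradykinin receptors. Agonist activity was also checked in the same cells at concentrations up to 10 µM.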

The nature of test [1]: Displacement of [3H]bradykinin from bradykinin receptor in guinea pig ileal membrane. It is filed as cell membranes, Cavia porcellus. (In general: Displacement assays read how much labelled ligand stays bound in the presence of the test substance.)
Test [2] in a line: Displacement of [3H]bradykinin from bradykinin receptor of guinea pig ileal membrane; Inactive. Also noted: species or system Cavia porcellus.

For orientation: Ki means a dissociation constant, usually derived from enzyme kinetics or from competition with a known ligand. A low value points to tighter binding. Turning to `NC(N)=NCCC[C@@H](N)C(=O)N[C@@H](CCCN=C(N)N)C(=O)N1CCC[C@H]1C(=O)N1C[C@@H](O)C[C@H]1C(=O)NCC(=O)N[C@@H](Cc1cccs1)C(=O)N[C@@H](CO)C(=O)N1Cc2ccccc2C[C@@H]1C(=O)N1Cc2ccccc2C[C@H]1C(=O)N[C@@H](CCCN=C(N)N)C(=O)O`, the Kb in the test on SV-T2 was 0.794 nM. For the same compound, in test [1], the Ki came out at 0.381 nM.
Consider `NC(N)=NCCC[C@@H](N)C(=O)N[C@@H](CCCN=C(N)N)C(=O)N1CCC[C@H]1C(=O)N1C[C@@H](O)C[C@H]1C(=O)NCC(=O)N[C@@H](Cc1cccs1)C(=O)N[C@@H](CO)C(=O)N1Cc2ccccc2C[C@@H]1C(=O)N1Cc2ccccc2C[C@@H]1C(=O)N[C@@H](CCCN=C(N)N)C(=O)O`, for which, in the test with SV-T2, the Kb is 2510 nM. The Ki in test [1] was determined as 571 nM.
For `NC(N)=NCCC[C@@H](N)C(=O)N[C@@H](CCCN=C(N)N)C(=O)N1CCC[C@H]1C(=O)N1C[C@@H](O)C[C@H]1C(=O)NCC(=O)N[C@@H](Cc1cccs1)C(=O)N[C@@H](CO)C(=O)N1Cc2ccccc2C[C@@H]1C(=O)N1C2CCCC2C[C@H]1C(=O)N[C@@H](CCCN=C(N)N)C(=O)O` (stereo partly specified) the same measures were 0.398 nM and 0.176 nM.
`NC(N)=NCCC[C@@H](N)C(=O)N[C@@H](CCCN=C(N)N)C(=O)N1CCC[C@H]1C(=O)N1C[C@@H](O)C[C@H]1C(=O)NCC(=O)N[C@@H](Cc1cccs1)C(=O)N[C@H]1CSSC[C@@H](C(=O)O)NC(=O)[C@H](CCCN=C(N)N)NC(=O)[C@H](Cc2ccccc2)NC(=O)[C@H]2Cc3ccccc3CN2C1=O`: the Ki result in test [2] is “Not Active”.
`NC(N)=NCCC[C@@H](N)C(=O)N[C@@H](CCCN=C(N)N)C(=O)N1CCC[C@H]1C(=O)N1C[C@@H](O)C[C@H]1C(=O)NCC(=O)N[C@@H](Cc1cccs1)C(=O)N[C@H]1CSSC[C@@H](C(=O)N[C@@H](CCCN=C(N)N)C(=O)O)NC(=O)[C@H](Cc2ccccc2)NC(=O)[C@@H](Cc2ccccc2)NC1=O`: the Kb with SV-T2 was 3980 nM. The affinity in test [1], expressed as Ki, was 876 nM.
Consider `NC(N)=NCCC[C@@H](N)C(=O)N[C@@H](CCCN=C(N)N)C(=O)N1CCC[C@H]1C(=O)N1C[C@H](O)C[C@H]1C(=O)NCC(=O)N[C@@H](Cc1ccccc1)C(=O)N[C@@H](CO)C(=O)N[C@H](Cc1ccccc1)C(=O)N[C@@H](Cc1ccccc1)C(=O)N[C@@H](CCCN=C(N)N)C(=O)O`, for which the Kb in the test with SV-T2 was 6.31 nM. Also, the inhibition constant Ki in test [1] turned out to be 26.8 nM.

The values above are taken from ChEMBL document CHEMBL1125638, “Design and conformational analysis of several highly potent bradykinin receptor antagonists” (J Med Chem, 1991).
